# Hits are enriched below; roughly 2.5% of the tested compounds scored in any of these assays.
# PAD4 inh – inhibitors of human PAD4; Q9UM07; recombinant PAD4, RCA probe fluorescence polarization; inhibition, % at 6.36 µM; 0.41% of 330,000 active;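 active = percent inhibition above a cutoff equal to the mean of all tested compounds plus 3 SD, cut at about 15% in these data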;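 note: 0% = PAD4 with RCA probe and DMSO and 100% = probe without PAD4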
# PRMT1 inh – inhibitors of human PRMT1 | Q99873 | AID 652257 | 1.3% of 370,000 active | recombinant PRMT1, activity-based probe fluorescence polarization | inhibition, % at 2.79 µM;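 active = inhibition above about 21% made by adding two undisclosed values, limit read from the data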
# Target sequence (Q99873 whole entry, looked up): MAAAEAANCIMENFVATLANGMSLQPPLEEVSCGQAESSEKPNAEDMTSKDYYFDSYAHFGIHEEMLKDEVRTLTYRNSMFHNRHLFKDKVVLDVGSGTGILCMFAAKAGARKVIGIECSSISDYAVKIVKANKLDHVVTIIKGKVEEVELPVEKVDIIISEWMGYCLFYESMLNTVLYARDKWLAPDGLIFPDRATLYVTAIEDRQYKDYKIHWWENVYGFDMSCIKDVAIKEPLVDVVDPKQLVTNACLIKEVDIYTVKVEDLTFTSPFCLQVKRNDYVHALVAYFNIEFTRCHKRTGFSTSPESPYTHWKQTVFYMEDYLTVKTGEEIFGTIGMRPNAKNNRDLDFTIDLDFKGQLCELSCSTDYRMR
# eLon inh – E. coli protease La inhibition | purified E. coli Lon protease, fluorescence polarization | inhibition, % at 7.94 µM | 0.42% of 360,000 active; in the data active = inhibition above about 13%, passing the limit was not always enough;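 note: 0% = enzyme with probe and DMSO and 100% = no enzyme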
# GSTO1 inh – blocks human GSTO1 in RBBP9 counter-screen. recombinant GSTO1, activity-based probe fluorescence polarization. inhibition, % at 5.96 µM. 1.1% of 300,000 active. AID 1974;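 active = inhibition above the campaign mean inhibition plus 3 SD, cut at about 35% in these data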;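 note: 0% = GSTO1-1 with DMSO and 100% = wells lacking GSTO1-1 enzyme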
# TDP2 absorb – TDP2 (human) inhibition, absorbance primary screen; O95551; recombinant TDP2, T5PNP hydrolysis, p-nitrophenol absorbance 415 nm; inhibition, % at 12.8 µM; 0.34% of 370,000 active;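 active = inhibition above the mean of all tested compounds plus 3 SD, set per campaign, cut at about 25% in these data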;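 note: 0% = DMSO with enzyme and 100% = buffer with substrate but no TDP2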
#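 Incubation: 2 h at 37 °C; Test system: recombinant human TDP2; Quantity: enzyme 120 nM; Read-out basis: percent inhibition; Medium: 50 mM Tris-HCl pH 7.5 with Mg2+, KCl, DTT, BSA; Repeats: single replicate; Compound: 12.8 µM single point, 1% DMSO; Signal: epi absorbance; Reagent: 5 mM T5PNP chromogenic substrate; Benchmarks: no-enzyme high, DMSO-plus-enzyme low.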
# PRMT1 inh conf – confirmation of human PRMT1 inhibitors | shares compounds with PRMT1 inh | recombinant His-PRMT1, activity-based probe fluorescence polarization | inhibition, % at 2.79 µM | 42% of 3,300 active | AID 687036;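 active = mean inhibition across replicates above the hit cutoff derived for the earlier primary screen, cut at about 22% in these data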
# Active calls of the source: *; nt = not tested or not shown.
SMILES,PAD4 inh,PRMT1 inh,eLon inh,GSTO1 inh,TDP2 absorb,PRMT1 inh conf
CCOc1ccc(N2C(=O)CC(N3CCC(O)(c4ccc(Br)cc4)CC3)C2=O)cc1 (centres undefined),-5,56*,-6,2,-10,-1
Cc1ccc(-c2cc(C(=O)N3CC(C)OC(C)C3)c3ccccc3n2)o1 (centres undefined),-2,12,0,6,2,nt
CN1C=CC2=C(C#N)C(N)C(C#N)(C#N)[C@H](c3ccccc3)[C@H]2C1 (some centres undefined),0,26*,13,1,4,10
Cc1ccc(CNC(=O)c2coc(=O)c3ccccc23)o1,-11,32*,-3,3,0,10
c1nc(SSc2ncnc3nc[nH]c23)c2[nH]cnc2n1,nt,48*,4,nt,5,96*
CCOC(=O)c1c(/N=C/c2cccc([N+](=O)[O-])c2O)sc(C)c1C,-2,28*,0,4,-3,-1
COc1ccc2sc(/C=C/c3ccccc3O)[n+](C)c2c1,nt,36*,-67,nt,-1,0
O=P(c1ccccc1)(c1ccccc1)C(O)c1cccs1 (centres undefined),nt,-6,3,nt,-3,nt
O=S(=O)(c1cccs1)N1CN(Cc2ccccc2)c2nc3ccccc3nc21,-7,0,-8,1,-2,nt
CC(=O)N(C)/C=C1\Sc2ccccc2C1=O,-2,78*,-13,9,-18,17
O=C(OCC(=O)C12CC3CC(CC(C3)C1)C2)c1ccc(O)cc1,1,56*,15,nt,3,-7
CCOC(=O)c1ccc(/[N+]([O-])=C/c2ccccc2)cc1,0,25*,15,nt,1,10
O=C(CSc1nccn(-c2ccc(F)c(F)c2)c1=O)NC1CCCC1,nt,20,-22,nt,-7,nt
CCOC(=O)CC[C@@]1(C(=O)OCC)C[C@@H](CC(=O)NCc2ccc(OC)c(OC)c2)C(=O)N2CCCC=C21,nt,2,nt,nt,-5,nt
O=C(NC1CCCCN(Cc2cccc(C(F)(F)F)c2)C1=O)c1ccc(-c2ccccc2)cc1 (centres undefined),nt,2,nt,nt,1,nt
COc1ccc(OCc2cc(C(=O)NC(C)Cc3ccccn3)no2)c(Cl)c1 (centres undefined),-5,-1,-8,-5,-13,nt
COc1ccccc1NC(=O)CSC1CC(=O)N(c2ccc3c(c2)OCO3)C1=O (centres undefined),5,44*,0,12,9,35*
O=C(CCNc1cccc(F)c1)c1cccc([N+](=O)[O-])c1,-2,41*,4,-3,4,27*
COc1ccc(OC)c(C2Nc3c(Cl)ccc(C(=O)O)c3C3C=CCC32)c1 (centres undefined),-3,46*,4,20,13,28*
CC(C)N1CCc2c(sc(NC(=O)C(F)F)c2-c2nc3ccccc3s2)C1,nt,29*,nt,nt,8,5
O=c1[nH]c2cc3c(cc2cc1CN(Cc1cccs1)Cc1nnnn1Cc1ccco1)OCCO3,1,58*,7,7,7,33*
Cc1[nH]nc2c1C1(CCOCC1)C(C#N)=C(N)O2,-1,nt,-1,8,nt,nt
COC(=O)c1ccc(CCc2cc(O)ccc2O)cc1,nt,nt,-1,nt,nt,nt
CN1CCN(CCOc2ccc(Cc3ccccc3)cc2)CC1,1,1,-6,3,3,nt
O=C(O)c1ccccc1SC1CC(=O)N(c2cccc3ccccc23)C1=O (centres undefined),nt,84*,5,nt,0,51*
SMILES,PAD4 inh,PRMT1 inh,eLon inh,GSTO1 inh,TDP2 absorb,PRMT1 inh conf
COc1ccc(N2CCN(CC(=O)c3ccccc3)CC2)cc1,0,3,-2,0,23,nt
COc1ccc(NC(=O)CC2Sc3ncnn3C2=O)cc1 (centres undefined),2,86*,8,-3,3,25*
Cc1cc(C)c2c(N)c(S(=O)c3ccc(C(C)(C)C)cc3)sc2n1 (centres undefined),-3,33*,-4,-1,-5,2
N#CC1=C2SCN(Cc3ccco3)CN2C(=O)CC1c1ccc(Cl)cc1 (centres undefined),-3,32*,-17,1,2,13
COc1ccc(C2C(C(=O)Nc3ccc(F)cc3F)CCC(=O)N2c2ccc(OC)cc2)cc1 (centres undefined),nt,-1,nt,nt,-13,nt
Cc1c(-c2cc[n+]([O-])cc2)oc2ccc(Br)cc2c1=O,-2,-10,nt,-15,10,nt
CC(C)c1ccc(C2CC(=O)N3CN(Cc4ccco4)CSC3=C2C#N)cc1 (centres undefined),-7,19,-8,-2,3,nt
